Source: ChEMBL document CHEMBL1157082, “Sesquiterpenes from Oplopanax horridus” (J Nat Prod, 2010)
≈ marks a conversion by molar mass, not a printed value.

How the values were obtained:
Vero = experiment: Cytotoxicity against african green monkey Vero cells; format: cell-based; conditions: chlorocebus sabaeus
Method in brief: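 IC50 in Vero cells, run alongside the MIC assay. Test concentrations were at or below 1% of the maximum achievable stock concentration in DMSO.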

[1] = test system: Mycobacterium tuberculosis; experiment: Antituberculosis activity against Mycobacterium tuberculosis Erdman by microplate alamar blue assay; format: functional
Method in brief: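 MIC read by microplate Alamar Blue assay against virulent M. tuberculosis Erdman (ATCC 35801). Rifampin served as positive control. Crude fractions were scored as percent inhibition at several concentrations, and pure isolates as MICs.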

[2] = Selectivity index, ratio of IC50 for african green monkey Vero cells to MIC for Mycobacterium tuberculosis Erdman; format: functional
[3] = test system: Mycobacterium tuberculosis; experiment: Antituberculosis activity against Mycobacterium tuberculosis H37Ra by microplate alamar blue assay; format: functional

C=C[C@@](C)(O)CC[C@@H](O)[C@]1(C)CC[C@H](C(C)(C)O)O1 (relative stereo) [NEROPLOFUROL]
Activity (Vero): Non-toxic
MIC [1]: > 128 µg/mL

C=C[C@@H](O)C#CC#C[C@@H](O)/C=C\CCCCCCC [FALCARINDIOL]
Activity (Vero): Non-toxic
MIC [1]: 6.2 µg/mL (≈ 23.8 µM)

C=CC1(C)CC/C=C(/C)CCC(C(C)(C)O)O1 (stereo not given) [NEROPLOMACROL]
Activity (Vero): Non-toxic
MIC [1]: > 128 µg/mL

CCCCCCC/C=C\[C@H](O)C#CC#C[C@@H](O)CC [OPLOPANDIOL]
Activity (Vero): Non-toxic
Selectivity Index [2]: 6.2
MIC [1]: 61.5 µg/mL (≈ 234 µM)

c1cc2c(cc1[C@H]1OC[C@H]3[C@@H]1CO[C@@H]3c1ccc3c(c1)OCO3)OCO2 [SESAMIN]
MIC [3]: > 200 µg/mL
